# High-throughput results as filed in PubChem.
# NR2E3 ag-1 – inhibitors of NR2E3-RetCOR corepressor binding, primary screen, NR2E3 agonist project, biochemical, TR-FRET, GST-NR2E3, biotin-RetCOR; Photoreceptor-specific nuclear receptor (Homo sapiens), Q9Y5X4; 1536-well; inhibition of corepressor binding, % at 4.78 µM; hit rate 0.12% among 320,000; AID 2300, 2010;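 active = percent inhibition above the cutoff of mean plus 3 SD of all tested compounds, set per screening campaign, cut at about 20% in these data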
#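 Format: 1536-well format; test system: GST-NR2E3 and biotin-RetCOR proteins; read-out basis: percent inhibition of TR-FRET ratio; timing: 5 h incubation at 4 °C; detection: time-resolved FRET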
# PG9 binder – binders of HIV-1 gp120 antibody PG9, primary screen, biochemical, TR-FRET; HIV-1 gp120 / PG9 antibody interaction; TR-FRET gp120-PG9 antibody binding; inhibition, % at 6.7 µM; hit rate 0.43% among 360,000; in the data active = inhibition above about 8.5%
# rCAG binder – binders of r(CAG) RNA repeats, primary screen, biochemical, fluorescence | r(CAG) RNA repeat, TO-PRO-1 dye displacement fluorescence | inhibition, % at 3 µM | hit rate 1.3% among 370,000 | AID 651821, 2012;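 active = inhibition above the plate cutoff, the mean of all test compounds on that plate plus 3 SD, cut at about 35% in these data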;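 also: higher means more dye released from RNA so lower well fluorescence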
# NR2E3 ag-2 – NR2E3 agonists in two-hybrid cells, primary screen, cell-based, luminescence, CHO-S, Gal4-NCOR/VP16-NR2E3; Photoreceptor-specific nuclear receptor (Homo sapiens), Q9Y5X4; luciferase; inhibition of corepressor binding, % at 3.98 µM; hit rate 0.35% among 360,000; AID 602229, 2012;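 active = inhibition above the mean of all tested compounds plus 3 SD, cut at about 70% in these data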;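 also: higher means lower luciferase signal from less NR2E3 corepressor binding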
# Rev-erbA mod – modulators of Rev-erb alpha DNA binding, primary screen, biochemical, FITC-DNA, fluorescence polarization, uHTS; Rev-erbα–FITC-DNA binding, 90 min; activity, % at 10 µM; hit rate 0.79% among 370,000; Nuclear receptor subfamily 1 group D member 1 (Homo sapiens), P20393;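 active = activity above about 14%, limit read from the data; passing the limit was not always enough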
# Target sequence (P20393 whole entry, looked up): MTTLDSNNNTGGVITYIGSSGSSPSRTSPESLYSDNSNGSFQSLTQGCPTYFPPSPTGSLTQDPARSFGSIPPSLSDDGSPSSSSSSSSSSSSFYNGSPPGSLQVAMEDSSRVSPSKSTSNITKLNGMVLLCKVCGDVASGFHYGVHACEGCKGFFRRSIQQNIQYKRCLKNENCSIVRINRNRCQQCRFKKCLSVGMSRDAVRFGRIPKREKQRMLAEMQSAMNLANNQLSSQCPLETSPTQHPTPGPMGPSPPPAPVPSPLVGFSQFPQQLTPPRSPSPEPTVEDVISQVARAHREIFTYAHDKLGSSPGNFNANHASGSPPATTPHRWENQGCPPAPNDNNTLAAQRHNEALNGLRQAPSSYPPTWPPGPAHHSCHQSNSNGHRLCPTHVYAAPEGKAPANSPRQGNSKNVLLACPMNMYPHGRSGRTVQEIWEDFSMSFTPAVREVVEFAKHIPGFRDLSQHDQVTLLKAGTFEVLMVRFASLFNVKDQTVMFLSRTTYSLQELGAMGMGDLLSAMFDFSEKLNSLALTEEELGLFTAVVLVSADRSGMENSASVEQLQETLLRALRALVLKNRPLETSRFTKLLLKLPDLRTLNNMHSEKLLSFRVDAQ
# Rev-erbA confirm – modulators of Rev-erb alpha DNA binding, confirmation, biochemical, FITC-DNA, fluorescence polarization, single point; shares compounds with Rev-erbA mod; 90 min; activation, % at 25 µM; hit rate 61% among 3,000; AID 1259319, 2017;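 active = activation at or above a set limit, or at least 3 SD above the negative control mean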
# RORg DNA counter – modulation of RORgamma DNA binding, dose response, counter-screen for Rev-erb alpha modulator project, biochemical, fluorescence polarization, FITC-DNA. shares compounds with Rev-erbA mod. purified RORgamma protein-FITC-DNA binding. IC50, µM. hit rate 8% among 910. AID 1259320, 2017;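 active = Compounds whose fitted half-maximal concentration for disrupting protein-DNA binding is below 10 micromolar; the record names Rev-erb in its text, so the target is in doubt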
# Numbers stand for hits; 0 = inactive; - = no result shown. The list is not random: actives were taken first. Their share in the collection is about 2.6%.
SMILES,NR2E3 ag-1,PG9 binder,rCAG binder,NR2E3 ag-2,Rev-erbA mod,Rev-erbA confirm,others
Cc1cc(NS(C)(=O)=O)c(=O)n(Cc2cccc(C(F)(F)F)c2)c1,-,0,0,0,0,-,
O=[N+]([O-])c1cccc(S(=O)(=O)/N=C(/Nc2ccccc2)c2ccccc2)c1,-,0,0,0,0,-,
Cc1ccc(C2(c3ccccc3)NC(=O)N(CC(=O)N(C)C3CCS(=O)(=O)C3)C2=O)cc1C (stereo not given),0,0,0,0,0,-,
Cc1cccc(CN2[C@H](CO)C=CS2(=O)=O)c1,-,0,0,0,0,-,
COC(=O)C1=C(C)N(Cc2ccccc2C(F)(F)F)C(=NCc2ccc(OC)cc2)NC1c1ccccc1 (stereo not given),-,0,0,-,0,-,
CCOC(=O)c1cc(-c2ccccc2)sc1NC(=O)C(C)OC(=O)c1cccnc1Cl (stereo not given),0,0,0,0,19.9,0,
CSc1ccc(/C=C2\C(=N)N3N=C(CC(=O)N4CCOCC4)SC3=NC2=O)cc1,0,0,0,0,0,-,
CCCCNC(=O)NCC1CCN(Cc2ccc(OC)cc2)CC1,-,-,0,-,0,-,
Cc1cccc(-n2nc(C(=O)Nc3ccccc3)n3c(=O)cc(-c4ccccc4)nc23)c1,0,0,0,0,0,-,
Clc1ccc2nc(-c3cccc(Br)c3)c(Cc3ccccc3)n2c1,-,0,0,0,0,-,
CCOc1ccc(/C(O)=C2/C(=O)C(=O)N(CCCn3ccnc3)C2c2cccs2)cc1Cl (stereo not given),0,0,0,0,48.2,46.6,
Clc1ccc(-c2ccnc(Oc3ccc4ccccc4c3)n2)cc1,0,0,0,0,0,-,
Cn1c(SCC(=O)NCCc2ccccc2)ncc(C(=O)Nc2ccccc2)c1=O,0,0,0,0,30,20,
Cc1c(/C(O)=C2/C(=O)C(=O)N(CCN3CCOCC3)C2c2cccs2)cnn1-c1ccccc1 (stereo not given),0,0,0,0,21,26,
CC1ON=C(c2ccc(F)cc2)NC1=O (stereo not given),-,0,0,0,0,-,
COc1ccc(C(=O)NCCNc2nc3cc(C)cc(C)c3cc2C#N)nc1,-,0,0,-,22.8,44.5,RORg DNA counter=0
O=C(O)c1ccccc1C(=O)c1ccc(Cl)cc1,0,0,0,0,0,-,
N#Cc1c(-c2ccccc2)cc(C2CC2)nc1SCC(=O)c1cccs1,-,0,0,0,19,30,
CCSc1nnc(NC(=O)[C@@H](NC(=O)c2cccc(C)c2)C(C)C)s1,0,0,0,0,0,-,
Cc1nn(-c2ccccc2)c(C)c1/C=N/NC(=O)c1cccs1,0,0,0,0,0,-,
Cc1ccc(C(=O)CNc2cccc([N+](=O)[O-])c2)cc1,0,0,0,0,14.6,0,
Cn1c2ccccc2c2cc(C(=O)OCC(=O)N3CC(=O)Nc4ccccc43)sc21,0,0,0,0,73.8,62.0,
C=CCN=C1NC(c2cccc(Cl)c2)C(C(=O)OC)=C(C)N1Cc1cccc(C(F)(F)F)c1 (stereo not given),-,0,0,-,0,-,
O=C(CSc1nnc(-c2cccs2)n1-c1ccccc1)Nc1ccccc1,0,54,0,0,112,92,
CCOC(=O)c1sc(NC(=S)NC(=O)c2ccccc2)nc1C,0,0,0,0,20.4,0,
SMILES,NR2E3 ag-1,PG9 binder,rCAG binder,NR2E3 ag-2,Rev-erbA mod,Rev-erbA confirm,others
CCCCCCc1nc2c(=O)[nH]c3ccccc3c2o1,0,0,0,0,52,0,
CCOc1ccc2nc(SCC(=O)Nc3ccc(S(=O)(=O)N4CCCC4)cc3)c(C)cc2c1,0,0,0,0,25,0,
O=C(NCc1ccc(C(=O)N2CCOCC2)cc1)c1cccc(Br)c1,-,-,0,-,0,-,
O=C(CCc1nc2sc3c(c2c(=O)[nH]1)CCCC3)NCCc1ccc(Cl)cc1,-,0,0,0,21,0,
O=C(NC1CCCCC1)C(=O)c1c[nH]c2ccccc12,0,0,0,0,0,-,
CN1CCN(C(=O)c2cccc(-c3ccc4nccn4c3)c2)CC1,-,0,0,0,0,-,
CCN1CCN(c2c(S(=O)(=O)c3ccc(Cl)cc3)cnc3ccccc23)CC1,-,0,0,-,0,-,
Cc1nn(-c2ccc(F)cc2)c2nc(N)c(C#N)c(-c3cccs3)c12,0,0,0,0,80.2,44.9,
CN(C)C=Nc1ncc2c3ccccc3n(Cc3ccccc3)c2c1C#N,0,0,0,0,34.4,29.9,
Cc1nc(N2CCN(c3ccccn3)CC2)c2c(C)c(C(=O)Nc3ccc(Br)cc3C)sc2n1,0,0,0,0,40,0,
COc1ccc(N2CCN(c3ccc(NC(=O)C4CCCCC4)cc3C#N)CC2)cc1,0,0,0,0,30.5,0,
COc1ccc(Br)cc1C1CC(=O)N2CN(C)CSC2=C1C#N (stereo not given),0,0,0,0,0,-,
C[C@H](O)Cc1cn(-c2cc3cc(C#Cc4ccsc4)ccc3oc2=O)nn1,0,0,0,0,17.9,0,
Cc1ccc(Cn2c(SCC(=O)Nc3cc(C)on3)nc3ccccc3c2=O)cc1,0,17,0,0,45,19,
Cc1cc(Br)cn2c(Cc3ccccc3)c(-c3cccc(Cl)c3)nc12,-,0,0,0,19,16,
Cc1ccccc1NC(=O)c1c(C)[nH]c(=S)c(C#N)c1-c1ccc(Cl)cc1,0,0,0,0,0,-,
COc1ccccc1NC(=O)Cn1c(=O)n(-c2ccccc2)c(=O)c2oc3ccccc3c21,0,0,0,0,20,23,
COc1cccc(OCc2cc(C(=O)NC3CCOCC3)no2)c1,0,0,0,0,0,-,
Cc1c(C2N3CC4(C)CN2CC(C)(C3)C4=O)c2ccccc2n1C (stereo not given),0,0,0,0,41.8,68.6,RORg DNA counter=0
CCc1cc(-c2n[nH]c(C)c2-c2nc3ccccc3s2)c(O)cc1OCC(=O)NN,0,0,0,0,13,0,
